As usually defined, the ILS is how much longer treated animals lived than controls. Read a high ILS as much gain in survival.

Type in all cases: functional
Test [1] has as its system Mus musculus. The test can be described thus: Percent increase in life span at dose 58 mg/kg/day in 10 mice implanted with P388 leukemia cell line.
Test [2] concerns Mus musculus. Kind of test: Percent increase in life span at dose 55 mg/kg/day in 10 mice implanted with P388 leukemia cell line. The essentials:
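Female DBA2 mice inoculated iv on day 0 with 10^4 P388 cells; single iv treatment on day 1 with drug as sulfate salt in physiological saline. Survival followed; %ILS from all deaths and survivors as (T/C × 100) − 100, maximal MST 30 days; survivors counted on days 30 and 60. Most experiments confirmed three times.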

In test [3] the test system is Mus musculus. Kind of test: Number of survivors on 30th day at dose 55 mg/kg/day in 10 mice implanted with P388 leukemia cell line; 7/10.
Test [4] has as its system Mus musculus. Kind of test: Percent increase in life span at dose 8 mg/kg/day in 7 mice implanted with P388 leukemia cell line for 1,8,15 schedule days from Exp-2.
The test system of test [5] is Mus musculus. The test can be described thus: Number of survivors of DBA2 mice on 30th day after inoculation with L1210 leukemia cell line intravenously at a dose of 1.5 mg/kg/day; 0/10. The note with it: route intravenous.
Test [6] has as its system Mus musculus. The test can be described thus: Number of survivors of DBA2 mice on 60th day after inoculation with L1210 leukemia cell line intravenously at a dose of 2 mg/kg/day; 0/10. The note with it: route intravenous.
Test [7] deals with Mus musculus. The test can be described thus: Number of survivors of DBA2 mice on 60th day after inoculation with L1210 leukemia cell line intravenously at a dose of 4.5 mg/kg/day; 0/10. The conditions noted are these: route intravenous.
Test [8] has as its system Mus musculus. The test can be described thus: Number of survivors of DBA2 mice on 60th day after inoculation with L1210 leukemia cell line intravenously at a dose of 6.5 mg/kg/day; 0/10. The conditions noted are these: route intravenous.
The test system of test [9] is Mus musculus. Kind of test: Percent increase in life span at dose 3 mg/kg/day in 10 mice implanted with P388 leukemia cell line; 0/10.
Test [10] relates to Mus musculus. Kind of test: Number of survivors on 60th day at dose 2.5 mg/kg/day in 7 mice implanted with P388 leukemia cell line for 1,8,15 scheduled days from Exp-2; 0/11.

The structures appear in SMILES notation.

`CCOC(=O)[C@H](Cc1c[nH]c2ccccc12)NC(=O)[C@@]1(O)[C@H](O)[C@]2(CC)C=CCN3CC[C@@]4(c5cc([C@@]6(C(=O)OC)C[C@H]7C[N@](CCc8c6[nH]c6ccccc86)C[C@](O)(CC)C7)c(OC)cc5N(C)[C@@]14C)[C@@H]32` came in with an ILS at 58 mg/kg/day in test [1] of 122%. Further, in test [2], the ILS at 55 mg/kg/day is more than 183%. Moreover, in test [3], the Survivors is reported as 7.

Consider `CCOC(=O)[C@@H](NC(=O)[C@@]1(O)[C@H](O)[C@]2(CC)C=CCN3CC[C@@]4(c5cc([C@@]6(C(=O)OC)C[C@H]7C[N@](CCc8c6[nH]c6ccccc86)C[C@](O)(CC)C7)c(OC)cc5N(C)[C@@]14C)[C@@H]32)[C@@H](C)CC`, for which, in test [4], the ILS at 8 mg/kg/day is more than 482%.

On to `CC[C@]1(O)C[C@H]2CN(CCc3c([nH]c4ccccc34)[C@@](C(=O)OC)(c3cc4c(cc3OC)N(C=O)[C@H]3[C@@](O)(C(=O)OC)[C@H](OC(C)=O)[C@]5(CC)C=CCN6CC[C@]43[C@@H]65)C2)C1` [VINCRISTINE], for which the Survivors in test [5], in test [6], in [7] and in [8] was 0 throughout.

Turning to `CC[C@]1(O)C[C@@H]2CN(CCc3c([nH]c4ccccc34)[C@@](C(=O)OC)(c3cc4c(cc3OC)N(C)[C@H]3[C@@](O)(C(N)=O)[C@H](O)[C@]5(CC)C=CCN6CC[C@]43[C@@H]65)C2)C1` [VINDESINE], the increase in life span (ILS) at 3 mg/kg/day in test [9] amounted to 49.2%. The compound further came in with a Survivors in test [10] of 0.

Source of the values: ChEMBL document CHEMBL1122917, “Vinblastin-23-oyl amino acid derivatives: chemistry, physicochemical data, toxicity, and antitumor activities against P388 and L1210 leukemias” (J Med Chem, 1985).
